Experimental data: ChEMBL document CHEMBL1124231, “Structure-activity relationships among analogues of pemedolac, cis-1-ethyl-1,3,4,9-tetrahydro-4-(phenylmethyl)pyrano[3,4-b]indo le-1-a cetic acid, a potent analgesic agent” (J Med Chem, 1988)

Key:
[1] = Inhibitory activity against prostaglandin biosynthesis in stimulated chondrocyte cell culture; format: functional
Mus musculus [2] = assay: Inhibition against writhing induced by Phenylbenzoquinone in male swiss albino mice at 25 mg/kg; format: functional
Method in brief: (§1)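 Mice in groups of 10, fasted overnight, dosed by gastric gavage with compound or vehicle (0.5% Tween 80 in distilled water). PBQ given ip 1 h later (0.15 mL of 0.02% per 10 g body weight). Writhes counted per mouse over the following 15 min. […] Benzylamine salts dosed as free acid.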

Rattus norvegicus [3] = assay: Inhibition against adjuvant-induced paw edema at a dose of 25 mg/kg in male Sprague-Dawley rats.; format: functional
Method in brief: (§2)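 Male Sprague-Dawley rats (180–200 g), left hindpaw injected intradermally with 0.1 mL Freund's complete adjuvant. Compound or vehicle given by gastric gavage just before FCA (day 0) and at 24 and 48 h. Paw volume read by plethysmometer before FCA and on day 3. Edema is the day 0 to day 3 volume difference, averaged per group.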

[4] = Partition coefficient (logP); format: physicochemical; details: octanol/water
Method in brief: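 Calculated by computer program, not measured experimentally.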

Mus musculus [5] = species: Mus musculus; assay: Inhibition against writhing induced by Phenylbenzoquinone in male swiss albino mice; format: functional; method in brief: as §1
Mus musculus [6] = assay: Inhibition against writhing induced by Phenylbenzoquinone in male swiss albino mice at 10 mg/kg; format: functional; method in brief: as §1
Mus musculus [7] = assay: Inhibition against writhing induced by Phenylbenzoquinone in male swiss albino mice; at 25 mg/kg; format: functional; method in brief: as §1
Mus musculus [8] = assay: Inhibition against writhing induced by Phenylbenzoquinone in male swiss albino mice at 200 mg/kg; format: functional; method in brief: as §1
Rattus norvegicus [9] = assay: Inhibition against adjuvant-induced paw edema at a dose of 25 mg/kg in Male Sprague-Dawley rats; format: functional; method in brief: as §2

Row | SMILES | IC50 [1] [nM] | inhibition in vivo at 25 mg/kg (Mus musculus [2]) [%] | inhibition in vivo at 25 mg/kg (Rattus norvegicus [3]) [%] | logP [4] | ED50 (Mus musculus [5]) [mg/kg] | further results
1 | C=CC[C@@H]1COC(CC)(CC(=O)O)c2[nH]c3c(C)cccc3c21 (stereo not given in full) | > 10000 | 15 | 31 | – | – | –
2 | CCc1cccc2c3c([nH]c12)C(CC)(CC(=O)O)CC[C@H]3Cc1ccccc1 (stereo not given in full) | – | 15 | 6 | – | – | –
3 | C=CC[C@@H]1COC(CC)(CC(=O)O)c2[nH]c3c(CCC)cccc3c21 (stereo not given in full) | – | 2 | 36 | – | – | –
4 | C=CC[C@H]1COC(CC)(CC(=O)O)c2[nH]c3c(CC)cccc3c21 (stereo not given in full) | 300 | – | – | 4.5 | 6.2 | –
5 | CCc1cccc2c3c([nH]c12)C(CC)(CC(=O)O)CC[C@@H]3Cc1ccccc1 (stereo not given in full) | – | – | 38 | 7.4 | 22.3 | –
6 | CCc1cccc2c3c([nH]c12)C(CC)(CC(=O)O)CC[C@@H]3c1ccccc1 (stereo not given in full) | – | 17 | 12 | – | – | –
7 | C=CC[C@H]1COC(CC)(CC(=O)O)c2[nH]c3c(CCC)cccc3c21 (stereo not given in full) | – | – | 32 | – | 9.5 | –
8 | C=CC[C@H]1CC[C@](CC)(CC(=O)O)c2[nH]c3c(CC)cccc3c21 | 4000 | 5 | 0 | – | – | –
9 | CCC1(CC(=O)O)CC[C@H](Cc2ccccc2)c2c1[nH]c1c(C)cccc21 (stereo not given in full) | – | – | 43 | 6.9 | 3.4 | –
10 | C=CCC[C@H]1CCC(CC)(CC(=O)O)c2[nH]c3c(CC)cccc3c21 (stereo not given in full) | – | 2 | 43 | – | – | –
11 | CCc1cccc2c3c([nH]c12)C(CC)(CC(=O)O)CCC3 (stereo not given) | 20 | – | – | 5.3 | – | –
12 | CCC[C@H]1CCC(CC)(CC(=O)O)c2[nH]c3c(CC)cccc3c21 (stereo not given in full) | – | 15 | – | – | – | –
13 | C=CC[C@H]1CCC(CC)(CC(=O)O)c2[nH]c3c(CC)cccc3c21 (stereo not given in full) | 15 | – | 44 | 6.3 | 10.6 | –
14 | CCC1(CC(=O)O)CC[C@@H](Cc2ccccc2)c2c1[nH]c1c(C)cccc21 (stereo not given in full) | – | – | 24 | – | – | inhibition in vivo at 10 mg/kg (Mus musculus [6]): 5%
15 | C=CC[C@H]1CCC(CC)(CC(=O)O)c2[nH]c3ccccc3c21 (stereo not given in full) | 50 | – | – | 5.2 | 19.6 | –
16 | CCC1(CC(=O)O)OC[C@@H](Cc2ccccc2)c2c1[nH]c1c(C)cccc21 (stereo not given in full) | – | 11 | 40 | – | – | –
17 | C=CC[C@H]1CCC(CC)(CC(=O)O)c2[nH]c3c(C)cccc3c21 (stereo not given in full) | 50 | – | – | 5.8 | 8.3 | –
18 | CCC1(CC(=O)O)OC[C@H](CCc2ccccc2)c2c1[nH]c1ccccc21 (stereo not given in full) | – | – | 0 | – | – | inhibition in vivo at 25 mg/kg (Mus musculus [7]): 0%
19 | CCc1cccc2c3c([nH]c12)C(CC)(CC(=O)O)CC[C@H]3c1ccccc1 (stereo not given in full) | – | 28 | 37 | – | – | –

Row | SMILES | IC50 [1] [nM] | inhibition in vivo at 25 mg/kg (Mus musculus [2]) [%] | inhibition in vivo at 25 mg/kg (Rattus norvegicus [3]) [%] | logP [4] | ED50 (Mus musculus [5]) [mg/kg] | further results
20 | C=CCC[C@@H]1CCC(CC)(CC(=O)O)c2[nH]c3c(CC)cccc3c21 (stereo not given in full) | – | 0 | 16 | – | – | –
21 | C=CC[C@H]1CCC(CC)(CC(=O)O)c2[nH]c3c(CCC)cccc3c21 (stereo not given in full) | – | – | 39 | 6.9 | 28.7 | –
22 | C=CC[C@@H]1COC(CC)(CC(=O)O)c2[nH]c3c(CC)cccc3c21 (stereo not given in full) | – | 33 | 55 | – | – | –
23 | C=C[C@@H]1CCC(CC)(CC(=O)O)c2[nH]c3c(CC)cccc3c21 (stereo not given in full) | – | 0 | 62 | – | – | –
24 | C=CC[C@H]1CC[C@@](CC)(CC(=O)O)c2[nH]c3c(CC)cccc3c21 | 15 | 94 | 54 | – | – | –
25 | C=CC[C@@H]1COC(CC)(CC(=O)O)c2[nH]c3ccccc3c21 (stereo not given in full) | > 10000 | 25 | 30 | – | – | –
26 | CCC1(CC(=O)O)OC[C@@H](CCc2ccccc2)c2c1[nH]c1ccccc21 (stereo not given in full) | – | – | 20 | – | – | inhibition in vivo at 25 mg/kg (Mus musculus [7]): 0%
27 | CCC1(CC(=O)O)CC[C@H](Cc2ccccc2)c2c1[nH]c1ccccc21 (stereo not given in full) | 11 | – | 49 | 6.2 | 1.2 | –
28 | C=CC[C@@H]1CCC(CC)(CC(=O)O)c2[nH]c3c(CC)cccc3c21 (stereo not given in full) | – | – | 35 | – | – | inhibition in vivo at 200 mg/kg (Mus musculus [8]): 23%
29 | C=CC[C@H]1COC(CC)(CC(=O)O)c2[nH]c3ccccc3c21 (stereo not given in full) | 120 | 21 | – | 3.3 | – | inhibition in vivo at 25 mg/kg (Rattus norvegicus [9]): 46%
30 | CCc1cccc2c3c([nH]c12)C(CC)(CC(=O)O)OC[C@@H]3Cc1ccccc1 (stereo not given in full) | – | – | 15 | 5.6 | – | –
31 | CCC1(CC(=O)O)CC[C@@H](Cc2ccccc2)c2c1[nH]c1ccccc21 (stereo not given in full) | – | 4 | 42 | – | – | –
32 | CCC1(CC(=O)O)OC[C@H](Cc2ccccc2)c2c1[nH]c1c(C)cccc21 (stereo not given in full) | – | – | 47 | 5 | 4.7 | –
33 | CCc1cccc2c3c([nH]c12)C(CC)(CC(=O)O)CC[C@@H]3CC1CC1 (stereo not given in full) | – | 0 | 19 | – | – | –
34 | C=CC[C@H]1COC(CC)(CC(=O)O)c2[nH]c3c(C)cccc3c21 (stereo not given in full) | 200 | 10 | 54 | 4 | – | –
35 | C=C[C@H]1CCC(CC)(CC(=O)O)c2[nH]c3c(CC)cccc3c21 (stereo not given in full) | – | 21 | 30 | – | – | –
36 | CCC1(CC(=O)O)OC[C@H](Cc2ccccc2)c2c1[nH]c1ccccc21 (single isomer, unassigned) [DEXPEMEDOLAC] | 23 | – | 37 | 4.4 | 2 | –
37 | CCc1cccc2c3c([nH]c12)C(CC)(CC(=O)O)OCC3 (stereo not given) [ETODOLAC] | 23 | – | – | – | – | –
38 | COc1ccc2c(c1)c(CC(=O)O)c(C)n2C(=O)c1ccc(Cl)cc1 [INDOMETHACIN] | 11 | – | – | – | 1.5 | –
